Reference: ChEMBL document CHEMBL4665627 (Eur J Med Chem, 2019)
Values after ≈ are worked out from the molar mass of the structure shown.

Key:
Type in all cases: functional
Escherichia coli [1] = test: Antibacterial activity against Escherichia coli ATCC 25922 assessed as inhibition of bacterial growth after 24 hrs by CLSI protocol based two fold serial dilution method
Method in brief: (§1)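 Two-fold serial broth dilution in 96-well plates following CLSI; MIC (mM) taken as the lowest concentration giving complete growth inhibition; MIC values from three independent experiments.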

Aspergillus fumigatus = test: Antifungal activity against Aspergillus fumigatus assessed as inhibition of fungal growth after 24 hrs by CLSI protocol based two fold serial dilution method; method in brief: as §1
Candida parapsilosis = test: Antifungal activity against Candida parapsilosis ATCC 22019 assessed as inhibition of fungal growth after 24 hrs by CLSI protocol based two fold serial dilution method; conditions: Lodderomyces parapsilosis; method in brief: as §1
Klebsiella pneumoniae = test: Antibacterial activity against Klebsiella pneumoniae assessed as inhibition of bacterial growth after 24 hrs by CLSI protocol based two fold serial dilution method; method in brief: as §1
Pseudomonas aeruginosa [2] = test: Antibacterial activity against Pseudomonas aeruginosa ATCC 27853 assessed as inhibition of bacterial growth after 24 hrs by CLSI protocol based two fold serial dilution method; method in brief: as §1
Acinetobacter baumannii = test: Antibacterial activity against Acinetobacter baumannii assessed as inhibition of bacterial growth after 24 hrs by CLSI protocol based two fold serial dilution method; method in brief: as §1
Pseudomonas aeruginosa [3] = test: Antibacterial activity against Pseudomonas aeruginosa assessed as inhibition of bacterial growth after 24 hrs by CLSI protocol based two fold serial dilution method; method in brief: as §1
Candida albicans [4] = test: Antifungal activity against Candida albicans assessed as inhibition of fungal growth after 24 hrs by CLSI protocol based two fold serial dilution method; method in brief: as §1
Candida tropicalis = test: Antifungal activity against Candida tropicalis assessed as inhibition of fungal growth after 24 hrs by CLSI protocol based two fold serial dilution method; method in brief: as §1
Staphylococcus aureus [5] = test: Antibacterial activity against Staphylococcus aureus assessed as inhibition of bacterial growth after 24 hrs by CLSI protocol based two fold serial dilution method; method in brief: as §1
Escherichia coli [6] = test: Antibacterial activity against Escherichia coli assessed as inhibition of bacterial growth after 24 hrs by CLSI protocol based two fold serial dilution method; method in brief: as §1
Enterococcus faecalis = test: Antibacterial activity against Enterococcus faecalis assessed as inhibition of bacterial growth after 24 hrs by CLSI protocol based two fold serial dilution method; method in brief: as §1
Candida albicans [7] = test: Antifungal activity against Candida albicans ATCC 90023 assessed as inhibition of fungal growth after 24 hrs by CLSI protocol based two fold serial dilution method; method in brief: as §1
Staphylococcus aureus [8] = test: Antibacterial activity against methicillin-resistant Staphylococcus aureus N315 assessed as inhibition of bacterial growth after 24 hrs by CLSI protocol based two fold serial dilution method
Staphylococcus aureus [9] = test: Antibacterial activity against Staphylococcus aureus ATCC 29213 assessed as inhibition of bacterial growth after 24 hrs by CLSI protocol based two fold serial dilution method
Staphylococcus aureus [10] = test: Antibacterial activity against Staphylococcus aureus ATCC 25923 assessed as inhibition of bacterial growth after 24 hrs by CLSI protocol based two fold serial dilution method; method in brief: as §1

| SMILES | MIC (Escherichia coli [1]) [µM] | MIC (Aspergillus fumigatus) [µM] | MIC (Candida parapsilosis) [µM] | MIC (Klebsiella pneumoniae) [µM] | MIC (Pseudomonas aeruginosa [2]) [µM] | MIC (Acinetobacter baumannii) [µM] | MIC (Pseudomonas aeruginosa [3]) [µM] | MIC (Candida albicans [4]) [µM] | MIC (Candida tropicalis) [µM] | MIC (Staphylococcus aureus [5]) [µM] | MIC (Escherichia coli [6]) [µM] | MIC (Enterococcus faecalis) [µM] | MIC (Candida albicans [7]) [µM] | MIC (Staphylococcus aureus [8]) [µM] | MIC (Staphylococcus aureus [9]) [µM] | MIC (Staphylococcus aureus [10]) [µM] |
| --- | --- | --- | --- | --- | --- | --- | --- | --- | --- | --- | --- | --- | --- | --- | --- | --- |
| CCCCCCCCCCCCN1CCN(c2cc3c(cc2F)c(=O)c(-c2csc(N)n2)cn3CC)CC1 | 946 (≈ 513 µg/mL) | 473 (≈ 256 µg/mL) | 473 (≈ 256 µg/mL) | 946 (≈ 513 µg/mL) | 473 (≈ 256 µg/mL) | 473 (≈ 256 µg/mL) | 473 (≈ 256 µg/mL) | 473 (≈ 256 µg/mL) | 236 (≈ 128 µg/mL) | 473 (≈ 256 µg/mL) | 473 (≈ 256 µg/mL) | 946 (≈ 513 µg/mL) | 946 (≈ 513 µg/mL) | 946 (≈ 513 µg/mL) | 946 (≈ 513 µg/mL) | 946 (≈ 513 µg/mL) |
| CCn1cc(-c2csc(N)n2)c(=O)c2cc(N3CCN(CC(C)=O)CC3)c(Cl)cc21 | 288 (≈ 128 µg/mL) | 575 (≈ 256 µg/mL) | 288 (≈ 128 µg/mL) | 72 (≈ 32.1 µg/mL) | 36 (≈ 16.1 µg/mL) | 288 (≈ 128 µg/mL) | 288 (≈ 128 µg/mL) | 575 (≈ 256 µg/mL) | 288 (≈ 128 µg/mL) | 144 (≈ 64.2 µg/mL) | 1150 (≈ 513 µg/mL) | 288 (≈ 128 µg/mL) | 144 (≈ 64.2 µg/mL) | 72 (≈ 32.1 µg/mL) | 575 (≈ 256 µg/mL) | 288 (≈ 128 µg/mL) |
| CCCCCCN1CCN(c2cc3c(cc2F)c(=O)c(-c2csc(N)n2)cn3CC)CC1 | 140 (≈ 64.1 µg/mL) | 1120 (≈ 513 µg/mL) | 560 (≈ 256 µg/mL) | 140 (≈ 64.1 µg/mL) | 140 (≈ 64.1 µg/mL) | 70 (≈ 32 µg/mL) | 280 (≈ 128 µg/mL) | 1120 (≈ 513 µg/mL) | 560 (≈ 256 µg/mL) | 140 (≈ 64.1 µg/mL) | 134 (≈ 61.3 µg/mL) | 70 (≈ 32 µg/mL) | 1120 (≈ 513 µg/mL) | 280 (≈ 128 µg/mL) | 280 (≈ 128 µg/mL) | 140 (≈ 64.1 µg/mL) |
| CCn1cc(-c2csc(N)n2)c(=O)c2cc(F)c(N3CCN(CC(C)O)CC3)cc21 (stereo not given) | 37 (≈ 16 µg/mL) | 37 (≈ 16 µg/mL) | 148 (≈ 63.9 µg/mL) | 9 (≈ 3.88 µg/mL) | 5 (≈ 2.16 µg/mL) | 19 (≈ 8.2 µg/mL) | 148 (≈ 63.9 µg/mL) | 148 (≈ 63.9 µg/mL) | 297 (≈ 128 µg/mL) | 37 (≈ 16 µg/mL) | 594 (≈ 256 µg/mL) | 297 (≈ 128 µg/mL) | 148 (≈ 63.9 µg/mL) | 148 (≈ 63.9 µg/mL) | 148 (≈ 63.9 µg/mL) | 148 (≈ 63.9 µg/mL) |
| C#CCN1CCN(c2cc3c(cc2F)c(=O)c(-c2csc(N)n2)cn3CC)CC1 | 19 (≈ 7.82 µg/mL) | 19 (≈ 7.82 µg/mL) | 10 (≈ 4.12 µg/mL) | 10 (≈ 4.12 µg/mL) | 5 (≈ 2.06 µg/mL) | 19 (≈ 7.82 µg/mL) | 19 (≈ 7.82 µg/mL) | 19 (≈ 7.82 µg/mL) | 39 (≈ 16 µg/mL) | 19 (≈ 7.82 µg/mL) | 156 (≈ 64.2 µg/mL) | 19 (≈ 7.82 µg/mL) | 19 (≈ 7.82 µg/mL) | 20 (≈ 8.23 µg/mL) | 5 (≈ 2.06 µg/mL) | 39 (≈ 16 µg/mL) |
| CCn1cc(-c2csc(N)n2)c(=O)c2cc(F)c(N3CCNCC3)cc21 | 343 (≈ 128 µg/mL) | 343 (≈ 128 µg/mL) | 343 (≈ 128 µg/mL) | 171 (≈ 63.9 µg/mL) | 343 (≈ 128 µg/mL) | 343 (≈ 128 µg/mL) | 21 (≈ 7.84 µg/mL) | 171 (≈ 63.9 µg/mL) | 685 (≈ 256 µg/mL) | 86 (≈ 32.1 µg/mL) | 171 (≈ 63.9 µg/mL) | 171 (≈ 63.9 µg/mL) | 171 (≈ 63.9 µg/mL) | 171 (≈ 63.9 µg/mL) | 343 (≈ 128 µg/mL) | 171 (≈ 63.9 µg/mL) |
| CCn1cc(-c2csc(N)n2)c(=O)c2cc(F)c(N3CCN(C)CC3)cc21 | 165 (≈ 63.9 µg/mL) | 331 (≈ 128 µg/mL) | 331 (≈ 128 µg/mL) | 83 (≈ 32.2 µg/mL) | 165 (≈ 63.9 µg/mL) | 331 (≈ 128 µg/mL) | 331 (≈ 128 µg/mL) | 165 (≈ 63.9 µg/mL) | 661 (≈ 256 µg/mL) | 165 (≈ 63.9 µg/mL) | 661 (≈ 256 µg/mL) | 331 (≈ 128 µg/mL) | 165 (≈ 63.9 µg/mL) | 331 (≈ 128 µg/mL) | 331 (≈ 128 µg/mL) | 41 (≈ 15.9 µg/mL) |
| CCn1cc(-c2csc(N)n2)c(=O)c2cc(F)c(N3CCN(CC(=O)N(C(C)C)C(C)C)CC3)cc21 | 498 (≈ 256 µg/mL) | 498 (≈ 256 µg/mL) | 996 (≈ 513 µg/mL) | 498 (≈ 256 µg/mL) | 249 (≈ 128 µg/mL) | 249 (≈ 128 µg/mL) | 249 (≈ 128 µg/mL) | 996 (≈ 513 µg/mL) | 498 (≈ 256 µg/mL) | 62 (≈ 31.9 µg/mL) | 498 (≈ 256 µg/mL) | 249 (≈ 128 µg/mL) | 498 (≈ 256 µg/mL) | 124 (≈ 63.8 µg/mL) | 249 (≈ 128 µg/mL) | 249 (≈ 128 µg/mL) |
| CCn1cc(-c2csc(N)n2)c(=O)c2cc(F)c(N3CCN(CC(=O)N(C)C)CC3)cc21 | 70 (≈ 32.1 µg/mL) | 70 (≈ 32.1 µg/mL) | 279 (≈ 128 µg/mL) | 35 (≈ 16 µg/mL) | 70 (≈ 32.1 µg/mL) | 140 (≈ 64.2 µg/mL) | 279 (≈ 128 µg/mL) | 70 (≈ 32.1 µg/mL) | 70 (≈ 32.1 µg/mL) | 35 (≈ 16 µg/mL) | 140 (≈ 64.2 µg/mL) | 140 (≈ 64.2 µg/mL) | 140 (≈ 64.2 µg/mL) | 70 (≈ 32.1 µg/mL) | 70 (≈ 32.1 µg/mL) | 17 (≈ 7.8 µg/mL) |
| CCn1cc(-c2csc(N)n2)c(=O)c2cc(F)c(N3CCN(C=O)CC3)cc21 | 160 (≈ 64.2 µg/mL) | 638 (≈ 256 µg/mL) | 160 (≈ 64.2 µg/mL) | 319 (≈ 128 µg/mL) | 80 (≈ 32.1 µg/mL) | 319 (≈ 128 µg/mL) | 638 (≈ 256 µg/mL) | 160 (≈ 64.2 µg/mL) | 638 (≈ 256 µg/mL) | 638 (≈ 256 µg/mL) | 638 (≈ 256 µg/mL) | 319 (≈ 128 µg/mL) | 166 (≈ 66.6 µg/mL) | 638 (≈ 256 µg/mL) | 638 (≈ 256 µg/mL) | 160 (≈ 64.2 µg/mL) |
